Measurements from ChEMBL document CHEMBL1144439, “A novel class of in vivo active anticancer agents: achiral seco-amino- and seco-hydroxycyclopropylbenz[e]indolone (seco-CBI) analogues of the duocarmycins and CC-1065” (J Med Chem, 2005).
Values belong to the compound of their own block, whether it stands above or below them.

What was measured:
[1] = test system: L1210; assay: The concentration required for inhibiting the growth of the murine L1210 leukemia cells by 50%; format: functional, cell-based; conditions: Mus musculus
Outline: (§1)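 MTT growth inhibition in murine lines grown in DMEM with 10% FBS, HEPES, glutamine, pen/strep at 37 °C, 5% CO2. Seeded 80 000 cells/well, continuous drug exposure (DMSO stock diluted in DMEM) for 72 h, quadruplicate wells per concentration. MTT added for 4 h, formazan dissolved in acid 2-propanol, read at 570 nm (reference 630 nm). IC50 extrapolated from averaged absorbance curves.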

[2] = The concentration required for inhibiting the growth of the murine B16-F0 melanoma cells by 50%; format: functional; conditions: Mus musculus, B16F0; outline: as §1
[3] = test system: CAKI-1; assay: Concentration required to kill 50% of human CAKI-1 renal cancer cells; format: functional
Outline: (§2)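 NCI 60-cell-line human tumour panel. Continuous 48 h drug exposure, then sulforhodamine B assay for cell viability. […] GI50 and TGI are generated from the same curves.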

[4] = test system: HCT-15; assay: Concentration required to kill 50% of human HCT-15 colon cancer cells; format: functional; outline: as §2
[5] = test system: MDA-N; assay: Concentration required to kill 50% of human MDA-N breast cancer cells; format: functional; outline: as §2
[6] = test system: PC-3; assay: Concentration required to kill 50% of human PC-3 prostate cancer cells; format: functional; outline: as §2
[7] = test system: RXF 393; assay: Concentration required to kill 50% of human RXF 393 renal cancer cells; format: functional; outline: as §2
[8] = test system: COLO 205; assay: Concentration required to kill 50% of human COLO 205 colon cancer cells; format: functional; outline: as §2
[9] = test system: HCC 2998; assay: Concentration required to kill 50% of human HCC2998 colon cancer cells; format: functional; outline: as §2
[10] = test system: Hs-578T; assay: Concentration required to kill 50% of human Hs 578.T breast cancer cells; format: functional; outline: as §2
[11] = test system: IGROV-1; assay: Concentration required to kill 50% of human IGROV1 ovarian cancer cells; format: functional; outline: as §2
[12] = test system: DU-145; assay: Concentration required to kill 50% of human DU-145 prostate cancer cells; format: functional; outline: as §2
[13] = test system: OVCAR-3; assay: Concentration required to kill 50% of human OVCAR-3 ovarian cancer cells; format: functional; outline: as §2
[14] = test system: OVCAR-5; assay: Concentration required to kill 50% of human OVCAR-5 ovarian cancer cells; format: functional; outline: as §2
[15] = test system: OVCAR-8; assay: Concentration required to kill 50% of human OVCAR-8 ovarian cancer cells; format: functional; outline: as §2
[16] = test system: SK-OV-3; assay: Concentration required to kill 50% of human SK-OV-3 ovarian cancer cells; format: functional; outline: as §2
[17] = test system: NCI/ADR-RES; assay: Concentration required to kill 50% of human NCI/ADR-RES breast cancer cells; format: functional; outline: as §2
[18] = test system: MDA-MB-231; assay: Concentration required to kill 50% of human MDA-MB-231/ATCC breast cancer cells; format: functional; outline: as §2
[19] = test system: EKVX; assay: Concentration required to kill 50% of human EKVX non-small cell lung cancer cells; format: functional; outline: as §2
[20] = test system: HOP-62; assay: Concentration required to kill 50% of human HOP-62 non-small cell lung cancer cells; format: functional; outline: as §2
[21] = test system: HOP-92; assay: Concentration required to kill 50% of human HOP-92 non-small cell lung cancer cells; format: functional; outline: as §2
[22] = test system: NCI-H23; assay: Concentration required to kill 50% of human NCI-H23 non-small cell lung cancer cells; format: functional; outline: as §2
[23] = test system: NCI-H226; assay: Concentration required to kill 50% of human NCI-H226 non-small cell lung cancer cells; format: functional; outline: as §2
[24] = test system: NCI-H460; assay: Concentration required to kill 50% of human NCI-H460 non-small cell lung cancer cells; format: functional; outline: as §2
[25] = test system: NCI-H522; assay: Concentration required to kill 50% of human NCI-H522 non-small cell lung cancer cells; format: functional; outline: as §2
[26] = test system: A549; assay: Concentration required to kill 50% of human A549/ATCC non-small cell lung cancer cells; format: functional; outline: as §2
[27] = test system: NCI-H322M; assay: Concentration required to kill 50% of human NCI-H322M non-small cell lung cancer cells; format: functional; outline: as §2
[28] = test system: HL-60; assay: Concentration required to kill 50% of human HL-60 leukemia cells; format: functional; outline: as §2
[29] = test system: K562; assay: Concentration required to kill 50% of human K-562 leukemia cells; format: functional; outline: as §2
[30] = test system: MOLT-4; assay: Concentration required to kill 50% of human MOLT-4 leukemia cells; format: functional; outline: as §2
[31] = Concentration required to kill 50% of human U-251 CNS cancer cells; format: functional
Outline: (§3)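 NCI 60-cell human cancer panel run at the National Cancer Institute. Cells exposed to compound for 48 h, with a sulforhodamine B read-out.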

[32] = test system: UACC-62; assay: Concentration required to kill 50% of human UACC-62 melanoma cells; format: functional; outline: as §3
[33] = test system: ACHN; assay: Concentration required to kill 50% of human ACHN renal cancer cells; format: functional; outline: as §2
[34] = test system: HT-29; assay: Concentration required to kill 50% of human HT-29 colon cancer cells; format: functional; outline: as §2
[35] = test system: KM12; assay: Concentration required to kill 50% of human KM12 colon cancer cells; format: functional; outline: as §2
[36] = test system: LOX IMVI; assay: Concentration required to kill 50% of human LOX IMVI melanoma cells; format: functional; outline: as §2
[37] = test system: K562; assay: The concentration required for inhibiting the growth of the human K562 chronic myeloid leukemia cells by 50%; format: functional, cell-based
Outline: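 Drug exposure was […] in the dark, then cells were washed and plated at 10⁴ cells/well, eight wells per sample, and incubated 4 days. MTT was added for 5 h, formazan dissolved in DMSO and read at 550 nm.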

[38] = test system: Malme-3M; assay: Concentration required to kill 50% of human MALME-3M melanoma cells; format: functional; outline: as §2
[39] = test system: SF-268; assay: Concentration required to kill 50% of human SF-268 CNS cancer cells; format: functional; outline: as §2
[40] = test system: SF-295; assay: Concentration required to kill 50% of human SF-295 CNS cancer cells; format: functional; outline: as §2
[41] = test system: SF-539; assay: Concentration required to kill 50% of human SF-539 CNS cancer cells; format: functional; outline: as §2
[42] = test system: SK-MEL-2; assay: Concentration required to kill 50% of human SK-MEL-2 melanoma cells; format: functional; outline: as §2
[43] = test system: SK-MEL-5; assay: Concentration required to kill 50% of human SK-MEL-5 melanoma cells; format: functional; outline: as §2
[44] = test system: SNB-19; assay: Concentration required to kill 50% of human SNB-19 CNS cancer cells; format: functional; outline: as §2
[45] = test system: 786-0; assay: Concentration required to kill 50% of human 786-0 renal cancer cells; format: functional; outline: as §2
[46] = test system: A498; assay: Concentration required to kill 50% of human A-498 renal cancer cells; format: functional; outline: as §2
[47] = test system: MCF7S; assay: Concentration required to kill 50% of human MCF-7 breast cancer cells; format: functional; outline: as §2
[48] = Concentration required to kill 50% of human RPMI-8226 leukemia cells; format: functional; outline: as §2
[49] = test system: SK-MEL-28; assay: Concentration required to kill 50% of human SK-MEL-28 melanoma cells; format: functional; outline: as §2
[50] = test system: SN12C; assay: Concentration required to kill 50% of human SN12C renal cancer cells; format: functional; outline: as §2
[51] = test system: TK-10; assay: Concentration required to kill 50% of human TK-10 renal cancer cells; format: functional; outline: as §3
[52] = test system: UO-31; assay: Concentration required to kill 50% of human UO-31 renal cancer cells; format: functional; outline: as §3
[53] = Concentration required to kill 50% of human T-47D breast cancer cells; format: functional, Cancer cell lines; outline: as §3
[54] = test system: BT-549; assay: Concentration required to kill 50% of human BT-549 breast cancer cells; format: functional; outline: as §2
[55] = test system: HCT-116; assay: Concentration required to kill 50% of human HCT116 colon cancer cells; format: functional; outline: as §2
[56] = test system: SNB-75; assay: Concentration required to kill 50% of human SNB-75 CNS cancer cells; format: functional; outline: as §2
[57] = test system: SW-620; assay: Concentration required to kill 50% of human SW-620 colon cancer cells; format: functional; outline: as §2
[58] = test system: OVCAR-4; assay: Concentration required to kill 50% of human OVCAR-4 ovarian cancer cells; format: functional; outline: as §2

- IC50 [1]: 41 µM
SMILES: COc1cc2cc(C(=O)Nc3cc(N)c4ccccc4c3CCO)[nH]c2c(OC)c1OC
- IC50 [2]: 60 µM

- IC50 [1]: 53 µM
SMILES: COc1cc2cc(C(=O)Nc3cc(N)c4ccccc4c3CCOC(C)=O)[nH]c2c(OC)c1OC
- IC50 [2]: 54 µM

SMILES: COc1cc2cc(C(=O)Nc3cc(NCc4ccccc4)c4ccccc4c3CCCl)[nH]c2c(OC)c1OC
- IC50 [2]: 5.4 µM

- IC50 [1]: 51 µM
SMILES: COc1cc2cc(C(=O)Nc3cc(OCc4ccccc4)c4ccccc4c3CCCl)[nH]c2c(OC)c1OC
- IC50 [2]: > 100 µM

- IC50 [1]: 0.18 µM
SMILES: COc1ccc(/C=C/C(=O)Nc2cc(N)c3ccccc3c2CCCl)c(OC)n1
- IC50 [2]: 0.062 µM

- IC50 [1]: 0.55 µM
SMILES: COc1ccc(/C=C/C(=O)Nc2cc(N)c3ccccc3c2CCCl)nc1
- IC50 [2]: 0.75 µM

SMILES: COc1cc2cc(C(=O)Nc3cc(N)c4ccccc4c3CCCl)[nH]c2c(OC)c1OC [CENTANAMYCIN]
- Log 10 LC50 [3]: >-4.3
- Log 10 LC50 [4]: >-4.3
- Log 10 LC50 [5]: >-4.3
- Log 10 LC50 [6]: -4.81
- Log 10 LC50 [7]: -6.86
- Log 10 LC50 [8]: -4.69
- Log 10 LC50 [9]: -6.65
- Log 10 LC50 [10]: >-4.3
- Log 10 LC50 [11]: >-4.3
- Log 10 LC50 [12]: >-4.3
- Log 10 LC50 [13]: >-4.3
- Log 10 LC50 [14]: -4.43
- Log 10 LC50 [15]: -4.69
- Log 10 LC50 [16]: >-4.3
- Log 10 LC50 [17]: -4.33
- Log 10 LC50 [18]: -4.58
- Log 10 LC50 [19]: -4.73
- Log 10 LC50 [20]: >-4.3
- Log 10 LC50 [21]: -4.42
- Log 10 LC50 [22]: -5.07
- Log 10 LC50 [23]: >-4.3
- Log 10 LC50 [24]: -4.81
- Log 10 LC50 [25]: -5.53
- Log 10 LC50 [26]: >-4.3
- Log 10 LC50 [27]: >-4.3
- Log 10 LC50 [28]: >-4.3
- Log 10 LC50 [29]: >-4.3
- Log 10 LC50 [30]: >-4.3
- Log 10 LC50 [31]: -5.21
- Log 10 LC50 [32]: -6.49
- Log 10 LC50 [33]: >-4.3
- Log 10 LC50 [34]: -4.41
- Log 10 LC50 [35]: >-4.3
- Log 10 LC50 [36]: -4.75
- IC50 [37]: 45 nM
- IC50 [1]: 0.18 µM
- Log 10 LC50 [38]: >-4.3
- Log 10 LC50 [39]: >-4.3
- Log 10 LC50 [40]: >-4.3
- Log 10 LC50 [41]: >-4.3
- Log 10 LC50 [42]: -6.74
- Log 10 LC50 [43]: -4.85
- Log 10 LC50 [44]: >-4.3
- Log 10 LC50 [45]: -4.58
- Log 10 LC50 [46]: >-4.3
- Log 10 LC50 [47]: -4.54
- Log 10 LC50 [48]: >-4.3
- Log 10 LC50 [49]: >-4.3
- Log 10 LC50 [50]: -5.65
- Log 10 LC50 [51]: -4.33
- Log 10 LC50 [52]: >-4.3
- Log 10 LC50 [53]: >-4.3
- Log 10 LC50 [54]: -5.76
- Log 10 LC50 [55]: -4.67
- IC50 [2]: 0.15 µM
- Log 10 LC50 [56]: -5.78
- Log 10 LC50 [57]: >-4.3
- Log 10 LC50 [58]: >-4.3
